In ChEMBL document CHEMBL3244054, “Kojic amine--a novel gamma-aminobutyric acid analogue” (J Med Chem, 1979):
Calls of active or inactive are those of the source. The rule behind the calls is not given here.

Tests used:
Felis catus [1] = assay: Skeletal muscle relaxant activity in po dosed chronic spinal mongrel cat assessed as reduction of flexor spasm administered every 15 mins interval; format: functional
How it was run: (§1)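 Test agent dissolved in normal saline and given to chronic spinal animals intravenously or by oral gavage as cumulative doses at 15-min intervals. The flexor reflex response was compared against predrug control responses. ED70 is the cumulative dose that reduced the flexor reflex by 70% or more.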

[2] = Dissociation constant, pKa of the compound; format: physicochemical
Mus musculus [3] = assay: Toxicity in Swiss mouse at 128 mg/kg, po; format: organism-based; set-up: dose 128 mg/kg, route oral; conditions: in vivo
Rattus norvegicus [4] = assay: Skeletal muscle relaxant activity in iv dosed chronic spinal Sprague-Dawley rat assessed as reduction of flexor spasm administered every 15 mins interval; format: functional; conditions: 0.25 h; how it was run: as §1
Felis catus [5] = assay: Skeletal muscle relaxant activity in iv dosed chronic spinal mongrel cat assessed as reduction of flexor spasm administered every 15 mins interval; format: functional; conditions: 0.25 h; how it was run: as §1
Mus musculus [6] = assay: Anticonvulsant activity in po dosed Swiss mouse assessed as reduction of 3-mercaptopropionic acid-induced tonic extensor-seizures within 3 to 7 mins; format: functional
How it was run: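 Robidoux Swiss male mice, 18–22 g. Test substances in saline given orally 30 min before ip 3-mercaptopropionic acid at 25 mg/kg, which induces tonic-extensor seizures within 3–7 min in 90–100% of mice. ED50 is the dose preventing tonic-extensor seizures in 50% of animals, by regression analysis over at least three doses with ten mice per dose level.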

Mus musculus [7] = assay: Toxicity in Swiss mouse at 8 mg/kg, po; format: organism-based; set-up: dose 8 mg/kg, route oral; conditions: in vivo
Rattus norvegicus [8] = assay: Toxicity in iv dosed chronic spinal Sprague-Dawley rat assessed as lethality at cumulative dose of 16 mg/kg, iv; format: organism-based; set-up: dose 16 mg/kg, route intravenous; conditions: in vivo
Felis catus [9] = assay: Skeletal muscle relaxant activity in chronic spinal mongrel cat assessed as reduction of flexor spasm up to 7.5 mg/kg, iv administered every 15 mins interval; format: functional, organism-based; set-up: dose 7.5 mg/kg
How it was run: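 Chronic spinal cat preparation. Test substances in normal saline were given iv in cumulative doses at 15-min intervals, and the flexor reflex response was recorded against predrug control responses. ED70 is the cumulative dose reducing the flexor reflex response by 70% or more.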

Felis catus [10] = assay: Skeletal muscle relaxant activity in chronic spinal mongrel cat assessed as reduction of flexor spasm up to 16 mg/kg, iv administered every 15 mins interval; format: functional, organism-based; set-up: dose 16 mg/kg; how it was run: as §1

CN(C)Cc1cc(=O)c(O)co1
ED70 (Felis catus [1]): inactive

NCCC(=O)NCc1cc(=O)c(O)co1
ED70 (Felis catus [1]): inactive

NCc1cc(=O)c(O)c[nH]1
ED70 (Felis catus [1]): inactive

NC(Cl)c1cc(=O)c(O)co1 (stereo not given)
ED70 (Felis catus [1]): inactive

O=c1cc(CO)occ1O [KOJIC ACID]
pKa [2]: 7.95

Cn1cc(O)c(=O)cc1CN
ED70 (Felis catus [1]): inactive

NCc1cc(=O)c(O)co1
Activity (Mus musculus [3]): Non-toxic | ED70 (Rattus norvegicus [4]): 8 mg/kg | ED70 (Felis catus [5]): 2.2 mg/kg | ED70 (Felis catus [1]; 0.25 h): 4 mg/kg | ED50 (Mus musculus [6]): 15 mg/kg | pKa [2]: 6.6

CC(N)c1cc(=O)c(O)co1 (stereo not given)
ED70 (Felis catus [1]): inactive

CC(N)C(=O)NCc1cc(=O)c(O)co1 (stereo not given)
ED70 (Rattus norvegicus [4]): 8 mg/kg | ED70 (Felis catus [5]): 12 mg/kg

O=c1cc(CNCc2ccccc2)occ1O
ED70 (Felis catus [1]): inactive

NCCc1cc(=O)c(O)co1
ED70 (Felis catus [1]): inactive

NCCCC(=O)O [GAMMA-AMINOBUTYRIC ACID]
pKa [2]: 4.04

NCc1cc(=O)[nH]o1 [MUSCIMOL]
pKa [2]: 4.78 | Activity (Mus musculus [7]): Toxic | Activity (Rattus norvegicus [8]): Toxic

NCC(=O)NCc1cc(=O)c(O)co1
ED70 (Rattus norvegicus [4]): 8 mg/kg | ED70 (Felis catus [5]): 12 mg/kg

CNCc1cc(=O)c(O)co1
ED70 (Felis catus [1]): inactive

NCCCC(=O)NCc1cc(=O)c(O)co1
ED70 (Felis catus [1]): inactive

CC(=O)NCc1cc(=O)c(O)co1
ED70 (Felis catus [1]): inactive

NCc1cc(O)no1 [MUSCIMOL]
ED70 (Rattus norvegicus [4]): 16 mg/kg | ED50 (Mus musculus [6]): 1.34 mg/kg | Activity (Felis catus [9]): inactive

NCCCc1cc(=O)c(O)co1
Activity (Felis catus [10]): inactive
